In article PMC6865048 (Clinical cancer research : an official journal of the …, 2018):
“And” between values parts separate entries of the source, which are not always exact repeats. Identical values can stand only once. “Also recorded” adds a separate entry of the source. Like-named read-outs stand apart in the source and are kept apart here.

What was measured:
[1] = format: in vivo, human
[2] = tested on: Wee1; conditions: cell-based assays; ref https://ncats.nih.gov/files/AZD1775.pdf; cited from earlier work
[3] = tested on: phosphohistone-3 (PH3); format: in vivo, human; conditions: for PH3 expression vs matched archival tissue: 8 hours
Summary of the method: (§1)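 A 0.5 cm³ re-resection tumor sample, snap-frozen at -80° C, was compared with FFPE tissue from the same patient's initial resection by IHC. Antibody conditions: γH2AX 1:100, 1 h at room temperature; PH3 1:100, overnight at 4°C; CC3 1:50, overnight at 4°C. Staining was quantified by semiquantitative image analysis. Mean fold change was tested against 1.000 by two-sided one-sample t test, or Wilcoxon signed-rank test if non-normal.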

[4] = tested on: γH2AX; assay: IHC of double-strand DNA damage in resected tumor vs matched archival tissue; format: in vivo, human; conditions: 8 hours
Summary of the method: as §1

[5] = format: in vivo, human; conditions: single oral dose of 400 mg, at 2 to 24 h
Summary of the method: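 Adult recurrent glioblastoma patients took a single oral dose before resection. Contrast-enhancing tumor was taken intraoperatively, rinsed in ice-cold PBS, blot-dried, snap-frozen and held at -80° C. EDTA blood was spun at 4°C, 1,500 × g, 10 min. Total drug in plasma and tumor was measured by validated LC/MS-MS, and fraction unbound by equilibrium dialysis. Unbound concentration = total × fraction unbound. Kp and Kp,uu = tumor/plasma total and unbound ratios.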

[6] = Safety assessment in the phase 0 trial; format: in vivo, human; conditions: single oral dose 100, 200 or 400 mg, 20 glioblastoma patients
Summary of the method: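 Twenty adult glioblastoma patients took a single oral dose before tumor resection. Screening collected demographics and medical history. Baseline safety assessments were physical examination, vital signs, ECOG performance status, concomitant medication record, hematology, biochemistry and urinalysis.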

[7] = tested on: cleaved caspase-3 (CC3); assay: IHC of programmed cell death in resected tumor vs matched archival tissue; format: in vivo, human; conditions: for CC3 apoptotic marker vs matched archival tissue: 8 hours
Summary of the method: as §1

[8] = covariate model, estimate (%RSE)
[9] = 8-hour posttreatment interval (discussion)

C=CCn1c(=O)c2cnc(Nc3ccc(N4CCN(C)CC4)cc3)nc2n1-c1cccc(C(C)(C)O)n1 [AZD1775]
CL/F, apparent oral clearance ([1]; base model, estimate (%RSE)): 160 (15) L/hour
IIV of Ka ([1]; base model, estimate (%RSE)): 100 (310) CV%
Ka ([1]; base model, estimate (%RSE)): 2.00 (114) h^−1
B, covariate effect of glomerular filtration rate on CL/F ([1]; covariate model, CL/F = A + B × (GFR - 98), estimate (%RSE)): 1.7 (44)
IIV of Ka [1, 8]: 100 (300) CV%
Ka [1, 8]: 2.10 (111) h^−1
V/F, apparent volume of distribution [1, 8]: 1,500 (17) L
CL/F, apparent oral clearance ([1]; covariate model, typical patient with GFR of 98 mL/minute, estimate (%RSE)): 160 L/hour and 160^a (14) L/hour
interindividual variability of CL/F explained by glomerular filtration rate ([1]; covariate on CL/F): 17%
Vd/F ([1]; human, plasma, oral): 1500 L
first-order absorption rate constant (Ka) ([1]; one-compartment model, single oral dose 100, 200, 400 mg, glioblastoma patients): 2.1 h⁻¹
in vitro IC50 for inhibition of Wee1 activity and induction of DNA damage as well as G2 checkpoint escape [2]: 0.04 µg/mL
cell-cycling [3, 9]: increased over threefold
PH3 expression change ([3]; 8-hour time interval, all dose cohorts together (n = 12), P = 0.0210): increased significantly
PH3 expression vs matched archival tissue ([3]; 200-mg dose cohort): Increased expression
PH3 expression vs matched archival tissue ([3]; 400-mg dose cohort): substantially increased
double-stranded DNA damage measured by γH2AX vs matched archival tissue ([4]; 100- and 400-mg dose cohorts): less dramatic
double-stranded DNA damage measured by γH2AX vs matched archival tissue ([4]; 200-mg dose cohort): increased
mean unbound AZD1775 tumor concentration [5]: 85 ng/g
tolerability / adverse effects [6]: No drug-related adverse events; also recorded: well-tolerated; no significant adverse effects were observed
programmed cell death [7, 9]: increased threefold
mean increase in CC3 expression ([7]; 8-hour time interval, all dose cohorts together (n = 12), P = 0.0727): +112.2%
CC3 apoptotic marker vs matched archival tissue ([7]; 200-mg dose cohort): increased most
CC3 apoptotic marker vs matched archival tissue ([7]; 400-mg group): modest increase
